# Measured values taken from ChEMBL document CHEMBL1144532, “Antiprotozoal and antimicrobial activities of O-alkylated and formylated acylphloroglucinols” (Bioorg Med Chem, 2007).
# The source made the active and inactive calls. No cut-off for these calls is given here.
# Assays:
# Vero [1] = assay: Cytotoxicity against Vero cells by neutral red assay; type: cell-based; details: chlorocebus sabaeus
# In short: (§1)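 Cells seeded 25,000/well, grown 24 h, then exposed to samples 48 h; viable cells quantified by neutral red uptake. IC50 taken from logarithmic plots of growth inhibition versus concentration; DMSO vehicle control.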
# LLC-PK1 [2] = assay: Cytotoxicity against LLC-PK1 cells by neutral red assay; type: cell-based; details: Sus scrofa; in short: as §1
# Leishmania donovani [3] = assay: Antileishmanial activity against Leishmania donovani promastigotes after 48 hrs by Alamar blue assay; type: functional, organism-based
# In short: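 L. donovani promastigotes grown in RPMI 1640 + 10% fetal calf serum at 26 °C; 3-day culture diluted to 5 × 10^5/mL, drug dilutions made directly in suspension, 48 h at 26 °C. Alamar blue fluorescence 544 nm ex/590 nm em; IC50 and IC90 from percent growth vs concentration curves.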
# Leishmania donovani [4] = assay: Antileishmanial activity against Leishmania donovani promastigotes after 48 hrs at 40 ug/mL by Alamar blue assay; type: functional, organism-based
# LLC-PK1 [5] = assay: Cytotoxicity against LLC-PK1 cells up to 23.8 ug/mL by neutral red assay; type: cell-based, Sus scrofa; details: pig
# Vero [6] = assay: Cytotoxicity against Vero cells up to 23.8 ug/mL by neutral red assay; type: cell-based; details: chlorocebus sabaeus
# Cryptococcus neoformans [7] = assay: Antifungal activity against Cryptococcus neoformans; type: functional, organism-based
# In short: (§2)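 Samples in DMSO serially diluted in 0.9% saline, tested in duplicate; inocula set against 0.5 McFarland standard (absorbance 630 nm) and diluted in broth to recommended levels. Growth, solvent and media controls included. Read at 630 nm, or fluorescence 544ex/590em for M. intracellulare (modified Alamar Blue), before and after incubation; IC50 from percent growth versus concentration.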
# Candida albicans [8] = assay: Antifungal activity against Candida albicans; type: functional, organism-based; in short: as §2
# [9] = test system: Mycobacterium intracellulare; assay: Antimicrobial activity against Mycobacterium intracellular; type: functional, organism-based; in short: as §2
# Aspergillus fumigatus = assay: Antifungal activity against Aspergillus fumigatus; type: functional, organism-based; in short: as §2
# Staphylococcus aureus [10] = assay: Antibacterial activity against methicillin-resistant Staphylococcus aureus at 20 ug/mL; type: functional, organism-based
# In short: (§3)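 Samples in DMSO, serially diluted in 0.9% saline, tested in duplicate. Inoculum set against the 0.5 McFarland standard by absorbance at 630 nm, then diluted in broth. Growth, solvent and media controls included. Absorbance read at 630 nm before and after incubation. IC50 taken from percent growth versus concentration. Inactivity was scored at 20 µg/mL.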
# Plasmodium falciparum [11] = assay: Antimalarial activity against Plasmodium falciparum D6; type: functional, organism-based
# In short: (§4)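 P. falciparum-infected erythrocytes at 2% parasitemia, 2% hematocrit in RPMI 1640 with 10% human serum and 60 µg/mL amikacin, exposed to serial dilutions 72 h at 37 °C under 90% N2/5% O2/5% CO2. Parasite LDH measured with Malstat reagent then NBT/PES, stopped with 5% acetic acid, A650; IC50 from dose–response. DMSO 0.25% vehicle.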
# Plasmodium falciparum [12] = assay: Antimalarial activity against Plasmodium falciparum W2; type: functional, organism-based; in short: as §4
# Cryptococcus neoformans [13] = assay: Antifungal activity against Cryptococcus neoformans at 20 ug/mL; type: functional, organism-based
# LLC-PK1 [14] = assay: Cytotoxicity against LLC-PK1 cells up to 4.76 ug/mL by neutral red assay; type: cell-based, Sus scrofa; details: pig
# Vero [15] = assay: Cytotoxicity against Vero cells up to 4.76 ug/mL by neutral red assay; type: cell-based; details: chlorocebus sabaeus
# Staphylococcus aureus [16] = assay: Antibacterial activity against methicillin-resistant Staphylococcus aureus; type: functional, organism-based; in short: as §3
# Candida albicans [17] = assay: Antifungal activity against Candida albicans at 20 ug/mL; type: functional, organism-based
Compound,IC50 (Leishmania donovani [3]),IC90 (Leishmania donovani [3]),Activity [9],Activity (Aspergillus fumigatus),Activity (Staphylococcus aureus [10]),Activity (Plasmodium falciparum [11]),Activity (Plasmodium falciparum [12]),further results
C=CCOc1cc(O)c(C(=O)CC(C)C)c(O)c1C=O,5.3 µg/mL,31 µg/mL,,,,,,IC50 (Vero [1]): 17 µg/mL; IC50 (LLC-PK1 [2]): 9 µg/mL
C=CCOc1cc(O)c(C(C)=O)c(O)c1C=O,,,,,,,,Activity (Leishmania donovani [4]): inactive; Activity (LLC-PK1 [5]): Not Active; Activity (Vero [6]): Not Active
CC(=O)c1c(O)cc(OCCC(C)C)c(C=O)c1O,7.8 µg/mL,> 40 µg/mL,,,,,,Activity (LLC-PK1 [5]): Not Active; Activity (Vero [6]): Not Active
C[C@@H]1[C@H](O)[C@@H](C)/C=C/C=C/C=C/C=C/C=C/C=C/C=C/[C@H](O[C@@H]2O[C@H](C)[C@@H](O)[C@H](N)[C@@H]2O)C[C@@H]2O[C@](O)(C[C@@H](O)C[C@@H](O)[C@H](O)CC[C@@H](O)C[C@@H](O)CC(=O)O[C@H]1C)C[C@H](O)[C@H]2C(=O)O [AMPHOTERICIN B],0.32 µg/mL,0.9 µg/mL,inactive,inactive,,,,IC50 (Cryptococcus neoformans [7]): 0.7 µg/mL; IC50 (Candida albicans [8]): 0.3 µg/mL
CCN(CC)CCCC(C)Nc1ccnc2cc(Cl)ccc12 (configuration not stated),,,inactive,inactive,,,,
COc1cccc2c1C(=O)c1c(O)c3c(c(O)c1C2=O)C[C@@](O)(C(=O)CO)C[C@@H]3O[C@H]1C[C@H](N)[C@H](O)[C@H](C)O1,,,inactive,inactive,,,,
CC(C)CCOc1cc(O)c(CCC(C)C)c(O)c1C=O,10 µg/mL,36 µg/mL,,,,,,IC50 (Vero [1]): 4.6 µg/mL; IC50 (LLC-PK1 [2]): 11.5 µg/mL
CC(=O)c1c(O)c(C)c(O)c(C=O)c1O,,,inactive,inactive,inactive,inactive,inactive,Activity (Leishmania donovani [4]): inactive; IC50 (Candida albicans [8]): 15 µg/mL; Activity (Cryptococcus neoformans [13]): inactive; Activity (LLC-PK1 [14]): Not Active; Activity (Vero [15]): Not Active
CC(C)CCOc1cc(O)c(C(=O)CC(C)C)c(O)c1C(=O)CC(C)C,24 µg/mL,> 40 µg/mL,,,,,,Activity (LLC-PK1 [5]): Not Active; Activity (Vero [6]): Not Active
CC(C)CC(=O)c1c(O)c(C=O)c(O)c(C=O)c1O [JENSENONE],19 µg/mL,35 µg/mL,inactive,inactive,,inactive,inactive,IC50 (Candida albicans [8]): 5.5 µg/mL; Activity (Cryptococcus neoformans [13]): inactive; Activity (LLC-PK1 [14]): Not Active; IC50 (Staphylococcus aureus [16]): 20 µg/mL; Activity (Vero [15]): Not Active
O=C(O)c1cn(C2CC2)c2cc(N3CCNCC3)c(F)cc2c1=O,,,inactive,inactive,,,,
CC(C)=CCc1c(O)c(C=O)c(O)c(C(=O)/C(C)=C/O)c1O,,> 40 µg/mL,inactive,inactive,inactive,inactive,inactive,IC50 (Vero [1]): 19 µg/mL; Activity (Candida albicans [17]): inactive; Activity (Cryptococcus neoformans [13]): inactive; IC50 (LLC-PK1 [2]): 14.5 µg/mL
CC(=O)c1c(O)cc(OCCC(C)C)c(C(C)=O)c1O,40 µg/mL,> 40 µg/mL,,,,,,Activity (LLC-PK1 [5]): Not Active; Activity (Vero [6]): Not Active
CC(=O)c1c(O)cc(O)c(C(C)=O)c1O,27 µg/mL,> 40 µg/mL,inactive,inactive,inactive,inactive,inactive,IC50 (Vero [1]): 12 µg/mL; Activity (Candida albicans [17]): inactive; Activity (Cryptococcus neoformans [13]): inactive; IC50 (LLC-PK1 [2]): 11 µg/mL
CCC(=O)c1c(O)c(C)c(O)c(C=O)c1O,,,inactive,inactive,inactive,inactive,inactive,IC50 (Cryptococcus neoformans [7]): 20 µg/mL; Activity (Leishmania donovani [4]): inactive; IC50 (Candida albicans [8]): 5 µg/mL; Activity (LLC-PK1 [14]): Not Active; Activity (Vero [15]): Not Active
C/C(=C\O)C(=O)c1c(O)cc(O)c(C=O)c1O,29 µg/mL,> 40 µg/mL,inactive,inactive,inactive,inactive,inactive,IC50 (Cryptococcus neoformans [7]): 2.5 µg/mL; Activity (LLC-PK1 [5]): Not Active; IC50 (Candida albicans [8]): 2 µg/mL; Activity (Vero [6]): Not Active
Cc1c(O)c(C=O)c(O)c(C=O)c1O,,,inactive,inactive,inactive,inactive,inactive,Activity (Leishmania donovani [4]): inactive; Activity (Candida albicans [17]): inactive; Activity (Cryptococcus neoformans [13]): inactive; Activity (LLC-PK1 [14]): Not Active; Activity (Vero [15]): Not Active
C=CCOc1cc(O)c(C(C)=O)c(O)c1C(C)=O,,,,,,,,Activity (Leishmania donovani [4]): inactive; Activity (LLC-PK1 [5]): Not Active; Activity (Vero [6]): Not Active
Cc1c(O)c(C=O)c(O)c(C(=O)CC(C)C)c1O [GRANDINOL],21 µg/mL,39 µg/mL,inactive,inactive,,inactive,inactive,IC50 (Cryptococcus neoformans [7]): 10 µg/mL; IC50 (Vero [1]): 8 µg/mL; IC50 (Candida albicans [8]): 10 µg/mL; IC50 (LLC-PK1 [2]): 7 µg/mL; IC50 (Staphylococcus aureus [16]): 8 µg/mL
CC(C)CC(=O)c1c(O)cc(O)c(C=O)c1O,27 µg/mL,40 µg/mL,inactive,inactive,inactive,inactive,inactive,IC50 (Vero [1]): 14 µg/mL; Activity (Candida albicans [17]): inactive; Activity (Cryptococcus neoformans [13]): inactive; IC50 (LLC-PK1 [2]): 9.5 µg/mL
C[C@@H]1CC[C@H]2[C@@H](C)C(=O)O[C@@H]3O[C@@]4(C)CC[C@@H]1[C@]32OO4,,,inactive,inactive,,,,
N=C(N)c1ccc(OCCCCCOc2ccc(C(=N)N)cc2)cc1 [PENTAMIDINE],1.5 µg/mL,4.9 µg/mL,inactive,inactive,,,,
CC(C)CCOc1cc(O)c(C(=O)CC(C)C)c(O)c1C=O,4.2 µg/mL,> 40 µg/mL,,,,,,Activity (LLC-PK1 [5]): Not Active; Activity (Vero [6]): Not Active
CCC(=O)c1c(O)cc(O)c(C=O)c1O,,,inactive,inactive,inactive,inactive,inactive,IC50 (Cryptococcus neoformans [7]): 15 µg/mL; Activity (Leishmania donovani [4]): inactive; IC50 (Vero [1]): 18 µg/mL; Activity (Candida albicans [17]): inactive; IC50 (LLC-PK1 [2]): 11 µg/mL
C=CCOc1cc(O)c(C(=O)CC(C)C)c(O)c1C(=O)CC(C)C,14 µg/mL,36 µg/mL,,,,,,Activity (LLC-PK1 [5]): Not Active; Activity (Vero [6]): Not Active
CC(C)CCc1c(O)c(C=O)c(O)c(C=O)c1O,,,inactive,inactive,inactive,inactive,inactive,Activity (Leishmania donovani [4]): inactive; Activity (Candida albicans [17]): inactive; Activity (Cryptococcus neoformans [13]): inactive; Activity (LLC-PK1 [14]): Not Active; Activity (Vero [15]): Not Active
CC(=O)c1c(O)cc(O)c(C=O)c1O,,,inactive,inactive,inactive,inactive,inactive,Activity (Leishmania donovani [4]): inactive; IC50 (Vero [1]): 17.5 µg/mL; Activity (Candida albicans [17]): inactive; Activity (Cryptococcus neoformans [13]): inactive; IC50 (LLC-PK1 [2]): 10 µg/mL
